A word on the inhibition: it is the relative decrease from the control value, in per cent.

The source made the active and inactive calls. No cut-off for these calls is given here. Where a SMILES comes first, the peptide text is derived from it.

The test system of assay [1] is Lipid bilayer. Nature of the assay: Inhibition of PEG-induced DOPC/DOPE/DOPG/CH (40/30/10/20 mol%) (20 CH) small unilamellar vesicles fusion assessed as content mixing at 1:100 compound: lipid concentration preincubated for 10 mins followed by PEG addition by spectrofluorometric analysis. In short, it runs like this:
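Content mixing by Tb3+/DPA complex fluorescence. Vesicles loaded with 8 mM TbCl3 or 80 mM DPA, external probe removed by gel filtration. Mixed 1:1 at 200 μM lipid; peptide 2 μM added 10 min before 6% (w/v) PEG, 37 °C. Normalised to co-encapsulated and detergent-treated samples.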

Assay [2] has as its system Lipid bilayer. Nature of the assay: Inhibition of PEG-induced DOPC/DOPE/DOPG/CH (50/30/10/10 mol%) (10 CH) small unilamellar vesicles fusion assessed as content mixing at 1:100 compound: lipid concentration preincubated for 10 mins followed by PEG addition by spectrofluorometric analysis (reference value: 33 %). An outline of the steps:
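Tb3+-loaded (8 mM TbCl3) and DPA-loaded (80 mM) SUVs, external probe removed by Sephadex G-75, mixed 1:1 at 200 μM total lipid in 10 mM TES, 100 mM NaCl, 1 mM EDTA, 1 mM CaCl2, pH 7.4, 37 °C; 2 μM peptide added 10 min before 6% (w/v) PEG; Tb/DPA fluorescence rise over time, normalized with detergent; inhibition relative to no-peptide control.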

`CC[C@H](C)[C@H](NC(=O)[C@H](CC(C)C)NC(=O)[C@H](C)NC(=O)[C@@H](NC(=O)[C@H](Cc1ccccc1)NC(=O)[C@H](CCCCN)NC(=O)[C@@H]1CCCN1C(=O)[C@H](CC(N)=O)NC(=O)[C@@H](NC(=O)[C@H](C)NC(=O)[C@H](CS)NC(=O)[C@H](Cc1ccccc1)NC(=O)CNC(=O)[C@H](CO)NC(=O)[C@H](CC(=O)O)NC(=O)[C@H](Cc1c[nH]c2ccccc12)NC(=O)[C@@H](NC(=O)[C@@H](N)[C@@H](C)O)[C@@H](C)O)C(C)C)C(C)C)C(=O)N[C@@H](CS)C(=O)N[C@@H](CCC(=O)O)C(=O)N[C@@H](C)C(=O)N[C@@H](CO)C(=O)NCC(=O)O` (H-TTWDSGFCAVNPKFVALICEASG-OH): in the assay on Lipid bilayer [1], the inhibition entry is “inactive”. In addition, the inhibition with Lipid bilayer [2] amounted to 5%.

Values taken from ChEMBL document CHEMBL6182829, “Developing peptide-based fusion inhibitors as an antiviral strategy utilizing coronin 1 as a template” (RSC Med Chem, 2025).
